# Activity calls are given as the source filed them. The calls are words filed in the database; no cut-off is given here.
# Columns and labels:
# Histone deacetylase HD1B = Histone deacetylase HD1B (Zea mays, UniProt Q9ZTP8); assay: Inhibition of maize HD1B
# Histone deacetylase HD2 = biological target: T1, Histone deacetylase HD2 (Zea mays, UniProt Q94F81); assay: Inhibition of maize HD2
# T1 sequence (Q94F81 whole entry): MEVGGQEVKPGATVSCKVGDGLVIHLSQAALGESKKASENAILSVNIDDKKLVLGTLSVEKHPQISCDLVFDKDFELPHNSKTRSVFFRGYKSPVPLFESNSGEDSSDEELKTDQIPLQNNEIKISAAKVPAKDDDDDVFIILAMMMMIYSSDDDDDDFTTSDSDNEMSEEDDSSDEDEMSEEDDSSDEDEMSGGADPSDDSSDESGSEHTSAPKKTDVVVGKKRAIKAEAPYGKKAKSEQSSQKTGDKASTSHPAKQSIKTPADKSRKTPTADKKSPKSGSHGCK
# U-937 [1] = assay: Induction of apoptosis in U937 cells at 5 uM by AnnexinV/PI double staining; format: functional
# Outline: (§1)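 U937 cells exposed 48 h at 1 or 5 µM; apoptosis read by Annexin V/propidium iodide double staining and FACS.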
# Zea mays [2] = assay: Selectivity for HD1A class II HDAC over HD1B class I HDAC
# Histone deacetylase 1 = Histone deacetylase 1 (Mus musculus, UniProt O09106); assay: Inhibition of mouse HDAC1
# U-937 [3] = assay: Induction of granulocytic differentiation of U937 cells measured as CD11c expression level after 48 hrs at 5 uM; format: functional, Homo sapiens
# Outline: (§2)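 Granulocytic differentiation: U937 cells treated 48 h at 1 or 5 µM, stained with PE-conjugated anti-CD11c (PE mouse IgG1 control) 30 min at 4 °C in dark, resuspended in PBS with PI 0.25 µg/mL; FACS, PI-positive cells excluded; percent CD11c-positive PI-negative cells reported.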
# U-937 [4] = assay: Induction of granulocytic differentiation of U937 cells measured as CD11c expression level after 48 hrs at 1 uM; format: functional, Homo sapiens; outline: as §2
# [5] = biological target: Histone deacetylase 4 (Homo sapiens) (UniProt P56524); assay: Inhibition of HDAC4 in ZR75.1 cell at 5 uM; conditions: ZR-75-1
# Outline: (§3)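 HDAC4 immunoprecipitated overnight at 4 °C from ZR-75.1 breast cancer lysates (1000 µg extract, anti-HDAC4; IgG negative control); 10 µL IP incubated overnight at 37 °C with 120 000 CPM [3H]acetyl-histone H4 peptide on streptavidin beads in HDAC buffer ± inhibitor (5 µM); scintillation counting; quadruplicate.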
# [6] = biological target: Histone deacetylase 1 (Homo sapiens) (UniProt Q13547); assay: Inhibition of HDAC1 in U937 cell at 5 uM; conditions: U-937
# Outline: as §3, with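 “HDAC1” for “HDAC4”, “U937” for “ZR-75.1 breast cancer”, “anti-HDAC1;” for “anti-HDAC4;”, “µM); released radioactivity by” for “µM);”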
# U-937 [7] = assay: Induction of H3 histone acetylation in U937 cells by Western blot analysis at 5 uM; format: functional, cell-based; conditions: Homo sapiens
# U-937 [8] = assay: Induction of alpha-tubulin acetylation in U937 cells by Western blot analysis; format: functional, cell-based; conditions: Homo sapiens
# Outline: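 Western blot of U937 total protein extracts (25 µg) on 10% polyacrylamide gel, probed for acetylated alpha-tubulin (1:500); total ERKs used as loading control.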
# [9] = biological target: T2, Histone deacetylase HD2 (Zea mays) (UniProt Q94F81); assay: Inhibition of maize HD2 at 20.9 uM
# T2 sequence (whole entry): T1 sequence (Q94F81 whole entry)
# [10] = biological target: Histone deacetylase HD1B (Zea mays) (UniProt Q9ZTP8); assay: Inhibition of maize HD1B at 20.9 uM
# Zea mays [11] = assay: Inhibition of maize HD1A at 20.9 uM
# U-937 [12] = assay: Cell cycle arrest in U937 cells by accumulation at S/G2/M phase at 5 uM after 24 hrs; conditions: Homo sapiens
# U-937 [13] = assay: Cell cycle arrest in U937 cells by accumulation at G1 phase at 1 uM after 24 hrs; format: functional, cell-based; conditions: Homo sapiens
# Outline: (§4)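 U937 cells (RPMI, 10% FCS, kept at 200 000 cells/mL) treated 24 h at 1 or 5 µM (DMSO stocks); 2.5 × 10^5 cells resuspended in hypotonic buffer (0.1% Triton X-100, 0.1% sodium citrate, 50 µg/mL PI, RNAse A), 30 min dark; DNA content by flow cytometry; experiments performed three times.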
# U-937 [14] = assay: Cell cycle arrest in U937 cells by accumulation at G1 phase at 5 uM after 24 hrs; format: functional, cell-based; conditions: Homo sapiens; outline: as §4
# U-937 [15] = assay: Antiproliferative activity against U937 cells at 5 uM; format: functional, cell-based; conditions: Homo sapiens
# Outline: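 U937 cells seeded at 200 000 cells/mL in RPMI/10% FCS with vehicle or inhibitor at 5 µM; living cells counted every 24 h by Trypan Blue exclusion; data plotted after three days; triplicate.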
# U-937 [16] = assay: Induction of apoptosis in U937 cells at 1 uM by AnnexinV/PI double satining; format: functional, Homo sapiens; outline: as §1
# Histone deacetylase 1, sequence (O09106 whole entry): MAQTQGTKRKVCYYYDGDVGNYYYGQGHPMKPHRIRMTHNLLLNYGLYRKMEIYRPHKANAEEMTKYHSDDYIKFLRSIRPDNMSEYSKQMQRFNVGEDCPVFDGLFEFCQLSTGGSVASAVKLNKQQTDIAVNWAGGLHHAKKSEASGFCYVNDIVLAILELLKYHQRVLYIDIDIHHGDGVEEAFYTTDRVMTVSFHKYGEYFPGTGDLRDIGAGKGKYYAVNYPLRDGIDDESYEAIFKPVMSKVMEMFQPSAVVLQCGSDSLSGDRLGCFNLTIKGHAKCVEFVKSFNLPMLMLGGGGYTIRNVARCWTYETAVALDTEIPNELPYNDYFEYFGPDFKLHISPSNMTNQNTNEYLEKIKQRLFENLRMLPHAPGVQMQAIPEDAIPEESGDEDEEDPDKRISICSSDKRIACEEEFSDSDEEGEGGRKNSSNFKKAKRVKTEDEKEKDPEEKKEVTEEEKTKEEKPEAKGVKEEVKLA
# Histone deacetylase HD1B, sequence (Q9ZTP8 whole entry): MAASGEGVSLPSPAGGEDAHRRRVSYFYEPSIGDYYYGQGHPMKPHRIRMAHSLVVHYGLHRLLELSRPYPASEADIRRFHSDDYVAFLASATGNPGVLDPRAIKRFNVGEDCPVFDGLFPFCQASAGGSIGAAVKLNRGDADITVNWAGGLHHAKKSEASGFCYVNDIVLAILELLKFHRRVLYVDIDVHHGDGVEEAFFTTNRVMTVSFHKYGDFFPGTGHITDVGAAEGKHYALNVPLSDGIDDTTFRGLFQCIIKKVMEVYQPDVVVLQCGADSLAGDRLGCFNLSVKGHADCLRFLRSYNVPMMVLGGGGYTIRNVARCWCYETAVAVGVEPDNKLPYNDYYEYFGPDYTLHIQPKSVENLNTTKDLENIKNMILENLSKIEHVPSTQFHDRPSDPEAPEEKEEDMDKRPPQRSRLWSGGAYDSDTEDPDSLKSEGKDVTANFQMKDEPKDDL
# Histone deacetylase 1 (Homo sapiens), sequence (Q13547 whole entry): as the sequence (O09106 whole entry) above, with K8R, E399D, D424E counted along it
# Histone deacetylase 4 (Homo sapiens), sequence (P56524 whole entry): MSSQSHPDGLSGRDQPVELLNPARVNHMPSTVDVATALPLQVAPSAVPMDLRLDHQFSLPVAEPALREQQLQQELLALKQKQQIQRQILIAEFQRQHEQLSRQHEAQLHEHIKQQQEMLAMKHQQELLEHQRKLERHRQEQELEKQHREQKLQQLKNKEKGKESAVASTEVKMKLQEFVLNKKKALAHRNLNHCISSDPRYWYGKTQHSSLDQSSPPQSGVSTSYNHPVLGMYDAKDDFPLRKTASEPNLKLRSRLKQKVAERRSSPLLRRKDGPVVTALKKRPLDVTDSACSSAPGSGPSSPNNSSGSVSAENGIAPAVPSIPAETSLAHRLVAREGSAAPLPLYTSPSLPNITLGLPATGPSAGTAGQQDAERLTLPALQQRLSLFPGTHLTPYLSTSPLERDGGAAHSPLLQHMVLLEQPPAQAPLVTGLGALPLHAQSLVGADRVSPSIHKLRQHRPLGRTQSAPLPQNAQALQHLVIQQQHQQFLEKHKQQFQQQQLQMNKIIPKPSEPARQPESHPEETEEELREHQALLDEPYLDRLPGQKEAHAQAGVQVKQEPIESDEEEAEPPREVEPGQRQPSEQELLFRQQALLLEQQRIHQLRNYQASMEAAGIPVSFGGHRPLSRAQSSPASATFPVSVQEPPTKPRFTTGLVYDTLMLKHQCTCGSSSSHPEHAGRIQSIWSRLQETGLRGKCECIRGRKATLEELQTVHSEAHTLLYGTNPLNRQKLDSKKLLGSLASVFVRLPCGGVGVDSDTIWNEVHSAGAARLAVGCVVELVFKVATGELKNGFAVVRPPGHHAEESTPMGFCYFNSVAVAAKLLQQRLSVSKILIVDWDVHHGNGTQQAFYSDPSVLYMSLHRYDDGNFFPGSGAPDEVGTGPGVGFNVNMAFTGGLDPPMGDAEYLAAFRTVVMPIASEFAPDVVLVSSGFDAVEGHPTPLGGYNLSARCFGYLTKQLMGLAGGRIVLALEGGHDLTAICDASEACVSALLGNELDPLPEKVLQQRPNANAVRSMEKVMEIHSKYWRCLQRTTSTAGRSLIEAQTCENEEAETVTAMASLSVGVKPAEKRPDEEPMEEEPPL
# Histone deacetylase HD1B (Zea mays), sequence (Q9ZTP8 as listed by the source): as the sequence (Q9ZTP8 whole entry) above
IC50 (Histone deacetylase HD1B),IC50 (Histone deacetylase HD2),Compound,also measured
0.4 nM,–,CC(/C=C/C(=O)NO)=C\[C@@H](C)C(=O)c1ccc(N(C)C)cc1 [TRICHOSTATIN],–
46 nM,40 nM,O=C(CCCCSc1nc(CCc2ccccc2)cc(=O)[nH]1)NO,–
–,–,O=C(CCCCCSc1nc(O)cc(C(c2ccccc2)c2ccccc2)n1)NO,Activity (U-937 [1]; Homo sapiens): inactive
31 nM,27 nM,O=C(CCCSc1nc(O)cc(-c2ccccc2)n1)NO,–
–,–,O=C(CCCCSc1nc(O)cc(CCc2ccccc2)n1)NO,Selectivity ratio (Zea mays [2]): > 3
62 nM,90 nM,O=C(CCCCCCCSc1nc(CCc2ccccc2)cc(=O)[nH]1)NO,–
–,–,O=C(CCCCCCSc1nc(O)cc(-c2ccccc2)n1)NO,Selectivity ratio (Zea mays [2]): > 3
60 nM,37 nM,O=C(CCSc1nc(O)cc(CCc2ccccc2)n1)NO,–
73 nM,80 nM,O=C(/C=C/c1ccc(CSc2nc(O)cc(Cc3ccccc3)n2)cc1)NO,Activity (U-937 [4]): 30%; IC50 (Histone deacetylase 1): 110 nM; Activity (U-937 [1]; Homo sapiens): inactive; Activity (U-937 [3]): 33%
170 nM,205 nM,O=C(CCCSc1nc(O)cc(CCc2ccccc2)n1)NO,–
1060 nM,760 nM,O=C(/C=C/c1ccccc1CSc1nc(O)cc(Cc2ccccc2)n1)NO,–
92 nM,9 nM,CC(c1ccccc1)c1cc(=O)[nH]c(SCCCCCC(=O)NO)n1 (stereo not drawn),IC50 (Histone deacetylase 1): 121 nM
10 nM,8 nM,O=C(CCCCSc1nc(-c2ccccc2)cc(=O)[nH]1)NO,inhibition [5]: 0%; IC50 (Histone deacetylase 1): 40 nM; inhibition [6]: 46%; Activity (U-937 [1]; Homo sapiens): inactive; Activity (U-937 [7]): Active; Activity (U-937 [8]): Active
89 nM,42 nM,O=C(CCCCCCCSc1nc(-c2ccccc2)cc(=O)[nH]1)NO,–
79 nM,82 nM,COC(c1ccccc1)c1cc(O)nc(SCCCCCC(=O)NO)n1 (stereo not drawn),–
31 nM,32 nM,CCC(c1ccccc1)c1cc(=O)[nH]c(SCCCCCC(=O)NO)n1 (stereo not drawn),–
48 nM,38 nM,O=C(CCCCCCSc1nc(-c2ccccc2)cc(=O)[nH]1)NO,–
58 nM,52 nM,O=C(CCCCCSc1nc(C(c2ccccc2)c2ccccc2)cc(=O)[nH]1)NO,–
–,–,O=C(/C=C/Sc1nc(O)cc(-c2ccccc2)n1)NO,inhibition [9]: 0%; inhibition [10]: 0%; inhibition (Zea mays [11]): 0%
47 nM,62 nM,O=C(CCCCCSc1nc(C2(c3ccccc3)CC2)cc(=O)[nH]1)NO,–
62 nM,83 nM,O=C(CCCCCCSc1nc(CCc2ccccc2)cc(=O)[nH]1)NO,–
–,–,O=C(CCCCCCC(=O)Nc1ccccc1)NO [VORINOSTAT],Activity (U-937 [4]): 48%; Activity (U-937 [1]): 98%; Activity (U-937 [3]): 32%; Activity (U-937 [12]): Active
780 nM,367 nM,O=C(/C=C/c1ccccc1CSc1nc(O)cc(-c2ccccc2)n1)NO,–
64 nM,17 nM,O=C(/C=C/c1cccc(CSc2nc(O)cc(-c3ccccc3)n2)c1)NO,Activity (U-937 [13]): Active; IC50 (Histone deacetylase 1): 57 nM; Activity (U-937 [1]; Homo sapiens): inactive; Activity (U-937 [7]): Active; Activity (U-937 [14]): Active; Activity (U-937 [3]): 33%; Activity (U-937 [15]): Active
–,–,O=C(CCCCCCCSc1nc(O)cc(-c2ccccc2)n1)NO,Selectivity ratio (Zea mays [2]): > 3
42 nM,41 nM,O=C(/C=C/c1cccc(CSc2nc(O)cc(Cc3ccccc3)n2)c1)NO,IC50 (Histone deacetylase 1): 90 nM; Activity (U-937 [1]; Homo sapiens): inactive; Activity (U-937 [16]): 8%
890 nM,822 nM,O=C(CCSc1nc(-c2ccccc2)cc(=O)[nH]1)NO,–
112 nM,23 nM,O=C(/C=C/c1ccc(CSc2nc(O)cc(-c3ccccc3)n2)cc1)NO,Activity (U-937 [4]): 42.5%; inhibition [5]: 14%; IC50 (Histone deacetylase 1): 34 nM; inhibition [6]: 94%; Activity (U-937 [1]; Homo sapiens): inactive; Activity (U-937 [7]): Active; Activity (U-937 [14]): Active; Activity (U-937 [16]): 8.8%; Activity (U-937 [3]): 46%; Activity (U-937 [15]): Active
96000 nM,41000 nM,O=C(/C=C/Sc1nc(O)cc(CCc2ccccc2)n1)NO,–

Compound,IC50 (Histone deacetylase HD1B),IC50 (Histone deacetylase HD2),also measured
O=C(CCCCCSc1nc(Cc2ccccc2)cc(=O)[nH]1)NO,18 nM,–,IC50 (Histone deacetylase 1): 103 nM; Activity (U-937 [1]; Homo sapiens): inactive; Activity (U-937 [3]): 30%
O=C(CCCCCSc1nc(-c2ccccc2)cc(=O)[nH]1)NO,19 nM,–,Selectivity ratio (Zea mays [2]): > 3

# Reference: ChEMBL document CHEMBL1137389, “Synthesis and biological properties of novel, uracil-containing histone deacetylase inhibitors” (J Med Chem, 2006)
